Measured values from ChEMBL document CHEMBL1124265, “Effects of D-amino acid substitution on antagonist activities of angiotensin II analogues” (J Med Chem, 1988).
Residues, ends and D or L forms follow the SMILES beside them.

How the values were obtained:
[1] = organism: Rattus norvegicus; experiment: Dose required for the two fold increase in the dose of AII to produce the same elevation in blood pressure as in the control period.; assay type: functional
How it was run: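 Rat blood pressure assay in vivo, using 250-g rats. ID50 is the antagonist dose, in ng/rat per min, that requires a twofold increase in the AII dose to give the same blood pressure rise as in the control period.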

[2] = test system: Rattus norvegicus; experiment: In vivo AII-like activity, expressed as percent activity relative to AII (angiotensin II), measured in rat blood pressure assay; assay type: functional
How it was run: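 Rat blood pressure assay in vivo. Residual agonist activity is expressed as percent activity relative to AII.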

[3] = target: Angiotensin II receptor (Homo sapiens) (UniProt P30556+P50052); experiment: In vitro angiotensin II-like activity, expressed as percent relative to angiotensin II, measured in the rabbit aorta strip assay; assay type: functional, tissue-based; conditions: Oryctolagus cuniculus

Biological activity [3] [%]	Compound	Biological activity [2] [%]	also measured
–	CC[C@H](C)[C@H](NC(=O)[C@H](Cc1ccc(O)cc1)NC(=O)[C@@H](NC(=O)[C@H](CCCNC(=N)N)NC(=O)CNC)C(C)C)C(=O)N[C@@H](Cc1c[nH]cn1)C(=O)N1CCC[C@H]1C(=O)N[C@H](Cc1ccc(Cl)cc1)C(=O)O	–	ID50 [1]: 25 ng min-1 rat-1
–	CC(C)[C@H](NC(=O)[C@H](CCCN=C(N)N)NC(=O)[C@@H](N)CC(N)=O)C(=O)N[C@@H](Cc1ccc(O)cc1)C(=O)N[C@H](C(=O)N[C@@H](Cc1c[nH]cn1)C(=O)N1CCC[C@H]1C(=O)N[C@@H](Cc1ccccc1)C(N)=O)C(C)C (H-NRVYVHPF-NH2)	3	–
–	CC[C@H](C)[C@H](NC(=O)[C@H](Cc1ccc(O)cc1)NC(=O)[C@@H](NC(=O)[C@H](CCCN=C(N)N)NC(=O)[C@@H](N)CC(=O)O)C(C)C)C(=O)N[C@@H](Cc1c[nH]cn1)C(=O)N1CCC[C@H]1C(=O)N[C@@H](Cc1ccc(N)cc1)C(=O)O	53	–
100	CC[C@H](C)[C@H](NC(=O)[C@H](Cc1ccc(O)cc1)NC(=O)[C@@H](NC(=O)[C@H](CCCN=C(N)N)NC(=O)[C@@H](N)CC(=O)O)C(C)C)C(=O)N[C@@H](Cc1c[nH]cn1)C(=O)N1CCC[C@H]1C(=O)N[C@@H](Cc1ccc(O)cc1)C(=O)O (H-DRVYIHPY-OH)	83	–
–	CC[C@H](C)[C@H](NC(=O)[C@H](Cc1ccc(O)cc1)NC(=O)[C@@H](NC(=O)[C@H](CCCN=C(N)N)NC(=O)[C@@H](N)CC(=O)O)C(C)C)C(=O)N[C@@H](Cc1c[nH]cn1)C(=O)N1CCC[C@H]1C(=O)N[C@@H](Cc1ccc(Br)cc1)C(=O)O	50	–
-0	CC[C@H](C)[C@H](NC(=O)[C@@H]1CCCN1C(=O)[C@H](Cc1c[nH]cn1)NC(=O)[C@H](NC(=O)[C@@H](Cc1ccc(O)cc1)NC(=O)[C@@H](NC(=O)[C@H](CCCN=C(N)N)NC(=O)CNC)C(C)C)C(C)C)C(=O)O	–	–
–	CC[C@H](C)[C@H](NC(=O)[C@H](Cc1ccc(O)cc1)NC(=O)[C@@H](NC(=O)[C@@H](CCCNC(=N)N)NC(=O)CNC)C(C)C)C(=O)N[C@@H](Cc1c[nH]cn1)C(=O)N1CCC[C@@H]1C(=O)NC(Cc1c[nH]c2ccccc12)C(=O)O (stereo in doubt) [listing 1 of 2 here]	–	ID50 [1]: 10 ng min-1 rat-1
-0	CC[C@H](C)[C@H](NC(=O)[C@H](Cc1ccc(O)cc1)NC(=O)[C@@H](NC(=O)[C@@H](CCCNC(=N)N)NC(=O)CNC)C(C)C)C(=O)N[C@@H](Cc1c[nH]cn1)C(=O)N1CCC[C@@H]1C(=O)N[C@H](Cc1ccccc1)C(N)=O	–	–
-0	CC[C@H](C)[C@H](NC(=O)[C@H](Cc1ccc(O)cc1)NC(=O)[C@@H](NC(=O)[C@@H](CCCN=C(N)N)NC(=O)[C@@H](N)CC(=O)O)C(C)C)C(=O)NC(Cc1c[nH]cn1)C(=O)N1CCC[C@@H]1C(=O)N[C@@H](C(=O)O)[C@@H](C)CC (stereo in doubt) [listing 1 of 2 here]	–	–
-0	CC[C@H](C)[C@H](NC(=O)[C@@H]1CCCN1C(=O)[C@H](Cc1c[nH]cn1)NC(=O)[C@@H](NC(=O)[C@@H](Cc1ccc(O)cc1)NC(=O)[C@@H](NC(=O)[C@H](CCCN=C(N)N)NC(=O)CNC)C(C)C)[C@@H](C)CC)C(=O)O	–	–
-0	CC[C@H](C)[C@H](NC(=O)[C@@H]1CCCN1C(=O)[C@@H](Cc1c[nH]cn1)NC(=O)[C@@H](NC(=O)[C@@H](Cc1ccc(O)cc1)NC(=O)[C@@H](NC(=O)[C@H](CCCN=C(N)N)NC(=O)CNC)C(C)C)[C@@H](C)CC)C(=O)O	–	–
-0	CC[C@H](C)[C@H](NC(=O)C(C)NC(=O)[C@H](Cc1c[nH]cn1)NC(=O)[C@H](NC(=O)[C@@H](Cc1ccc(O)cc1)NC(=O)[C@@H](NC(=O)[C@H](CCCNC(=N)N)NC(=O)[C@@H](N)CC(=O)O)C(C)C)C(C)C)C(=O)O (stereo in doubt) [listing 1 of 2 here]	–	–
–	CC(C)[C@H](NC(=O)[C@H](CCCN=C(N)N)NC(=O)[C@@H](N)CC(N)=O)C(=O)N[C@H](Cc1ccc(O)cc1)C(=O)N[C@H](C(=O)N[C@@H](Cc1c[nH]cn1)C(=O)N1CCC[C@H]1C(=O)N[C@@H](Cc1ccccc1)C(=O)O)C(C)C	0.03	–
–	CC[C@H](C)[C@H](NC(=O)[C@H](Cc1ccc(O)cc1)NC(=O)[C@@H](NC(=O)[C@@H](CCCN=C(N)N)NC(=O)[C@@H](N)CC(=O)O)C(C)C)C(=O)NC(Cc1c[nH]cn1)C(=O)N1CCC[C@@H]1C(=O)N[C@@H](C(=O)O)[C@@H](C)CC (stereo in doubt) [listing 2 of 2 here]	0.014	–
-0	CC[C@H](C)[C@H](NC(=O)[C@H](Cc1ccc(O)cc1)NC(=O)[C@@H](NC(=O)[C@@H](CCCNC(=N)N)NC(=O)CNC)C(C)C)C(=O)NC(Cc1c[nH]cn1)C(=O)N1CCC[C@@H]1C(=O)N[C@@H](C(=O)O)C(C)C (stereo in doubt)	–	–
–	CC(C)[C@H](NC(=O)[C@H](CCCN=C(N)N)NC(=O)[C@@H](N)CC(N)=O)C(=O)N[C@@H](Cc1ccc(O)cc1)C(=O)N1CCC[C@H]1C(=O)N[C@@H](Cc1c[nH]cn1)C(=O)N1CCC[C@H]1C(=O)N[C@@H](Cc1ccccc1)C(=O)O	10	–
–	CC[C@H](C)[C@H](NC(=O)[C@H](Cc1ccc(O)cc1)NC(=O)[C@@H](NC(=O)[C@H](CCCNC(=N)N)NC(=O)C[C@@H](N)C(=O)O)C(C)C)C(=O)N[C@@H](Cc1c[nH]cn1)C(=O)N1CCC[C@H]1C(=O)N[C@@H](CC(C)C)C(=O)O	–	ID50 [1]: 15 ng min-1 rat-1

Biological activity [3] [%]	Compound	Biological activity [2] [%]	also measured
-0	CC[C@H](C)[C@H](NC(=O)[C@H](Cc1ccc(O)cc1)NC(=O)[C@@H](NC(=O)[C@@H](CCCNC(=N)N)NC(=O)CNC)C(C)C)C(=O)N[C@@H](Cc1c[nH]cn1)C(=O)N1CCC[C@@H]1C(=O)N[C@](C)(Cc1ccccc1)C(=O)O	–	–
–	CC[C@H](C)[C@H](NC(=O)[C@H](Cc1ccc(O)cc1)NC(=O)[C@@H](NC(=O)[C@H](CCCN=C(N)N)NC(=O)[C@@H](N)CC(=O)O)C(C)C)C(=O)N[C@@H](Cc1c[nH]cn1)C(=O)N1CCC[C@H]1C(=O)N[C@@H](Cc1c[nH]c2ccccc12)C(=O)O (H-DRVYIHPW-OH)	22.2	–
-0	CC[C@H](C)[C@H](NC(=O)[C@@H]1CCCN1C(=O)[C@H](Cc1c[nH]cn1)NC(=O)[C@@H](NC(=O)[C@H](Cc1ccc(O)cc1)NC(=O)[C@H](NC(=O)[C@H](CCCN=C(N)N)NC(=O)CNC)C(C)C)[C@@H](C)CC)C(=O)O	–	–
-0	CC[C@H](C)[C@H](NC(=O)[C@H](Cc1ccc(O)cc1)NC(=O)[C@@H](NC(=O)[C@@H](CCCNC(=N)N)NC(=O)CNC)C(C)C)C(=O)N[C@@H](Cc1c[nH]cn1)C(=O)N1CCC[C@@H]1C(=O)NC(Cc1c[nH]c2ccccc12)C(=O)O (stereo in doubt) [listing 2 of 2 here]	–	–
–	CC[C@H](C)[C@H](NC(=O)[C@H](Cc1ccc(O)cc1)NC(=O)[C@@H](NC(=O)[C@H](CCCNC(=N)N)NC(=O)CNC)C(C)C)C(=O)N[C@@H](Cc1c[nH]cn1)C(=O)N1CCC[C@H]1C(=O)N[C@H](Cc1ccc2ccccc2c1)C(=O)O	–	ID50 [1]: 25 ng min-1 rat-1
-0	CC[C@H](C)[C@H](NC(=O)[C@H](Cc1ccc(O)cc1)NC(=O)[C@@H](NC(=O)[C@@H](CCCNC(=N)N)NC(=O)CNC)C(C)C)C(=O)N[C@@H](Cc1c[nH]cn1)C(=O)N1CCC[C@@H]1C(=O)N[C@H](Cc1ccc(B(O)O)cc1)C(=O)O	–	–
-0	CC[C@H](C)[C@H](NC(=O)[C@H](Cc1ccc(O)cc1)NC(=O)[C@@H](NC(=O)[C@@H](CCCNC(=N)N)NC(=O)CNC)C(C)C)C(=O)N[C@@H](Cc1c[nH]cn1)C(=O)N1CCC[C@@H]1C(=O)N[C@@H](Cc1ccc2ccccc2c1)C(=O)O	–	–
–	CC[C@H](C)[C@H](NC(=O)C(C)NC(=O)[C@H](Cc1c[nH]cn1)NC(=O)[C@H](NC(=O)[C@@H](Cc1ccc(O)cc1)NC(=O)[C@@H](NC(=O)[C@H](CCCNC(=N)N)NC(=O)[C@@H](N)CC(=O)O)C(C)C)C(C)C)C(=O)O (stereo in doubt) [listing 2 of 2 here]	–	ID50 [1]: 0 ng min-1 rat-1
-0	CC[C@H](C)[C@H](NC(=O)[C@@H](Cc1ccc(O)cc1)NC(=O)[C@@H](NC(=O)[C@H](CCCNC(=N)N)NC(=O)CNC)C(C)C)C(=O)N[C@@H](Cc1c[nH]cn1)C(=O)N1CCC[C@H]1C(=O)N[C@@H](C(=O)O)C(C)C	–	–
–	CC[C@H](C)[C@H](NC(=O)[C@H](Cc1ccc(O)cc1)NC(=O)[C@@H](NC(=O)[C@H](CCCN=C(N)N)NC(=O)[C@@H](N)CC(=O)O)C(C)C)C(=O)N[C@@H](Cc1c[nH]cn1)C(=O)N1CCC[C@H]1C(=O)N[C@H](C(=O)O)C(C)C (H-DRVYIHPV-OH)	0.5	–
-0	CC[C@H](C)[C@H](NC(=O)[C@@H]1CCCN1C(=O)[C@H](Cc1c[nH]cn1)NC(=O)[C@@H](NC(=O)[C@@H](Cc1ccc(O)cc1)NC(=O)[C@@H](NC(=O)[C@@H](CCCN=C(N)N)NC(=O)CNC)C(C)C)[C@@H](C)CC)C(=O)O	–	–
–	CC(C)[C@H](NC(=O)[C@H](CCCNC(=N)N)NC(=O)[C@@H](N)CC(N)=O)C(=O)N[C@@H](Cc1ccc(O)cc1)C(=O)N1CCC[C@@H]1C(=O)N[C@@H](Cc1c[nH]cn1)C(=O)N1CCC[C@H]1C(=O)N[C@@H](Cc1ccccc1)C(=O)O	0.05	–
–	CC[C@H](C)[C@H](NC(=O)[C@H](Cc1ccc(O)cc1)NC(=O)[C@@H](NC(=O)[C@H](CCCNC(=N)N)NC(=O)[C@@H](N)CC(=O)O)C(C)C)C(=O)N[C@@H](Cc1c[nH]cn1)C(=O)N1CCC[C@H]1C(=O)N[C@@H](C(=O)O)[C@@H](C)CC	0.72	–
-0	CC[C@H](C)[C@H](NC(=O)[C@H](Cc1ccc(O)cc1)NC(=O)[C@@H](NC(=O)[C@@H](CCCNC(=N)N)NC(=O)CNC)C(C)C)C(=O)N[C@@H](Cc1c[nH]cn1)C(=O)N1CCC[C@@H]1C(=O)N[C@H](Cc1ccc(Cl)cc1)C(=O)O	–	–
–	CC[C@H](C)[C@H](NC(=O)[C@H](Cc1ccc(O)cc1)NC(=O)[C@@H](NC(=O)[C@H](CCCN=C(N)N)NC(=O)[C@@H](N)CC(=O)O)C(C)C)C(=O)N[C@@H](Cc1c[nH]cn1)C(=O)N1CCC[C@H]1C(=O)N[C@@](C)(Cc1ccccc1)C(=O)O	80	–
–	COC(=O)[C@H](Cc1ccccc1)NC(=O)[C@@H]1CCCN1C(=O)[C@H](Cc1c[nH]cn1)NC(=O)[C@@H](NC(=O)[C@H](Cc1ccc(O)cc1)NC(=O)[C@@H](NC(=O)[C@H](CCCN=C(N)N)NC(=O)[C@@H](N)CC(N)=O)C(C)C)C(C)C (H-NRVYVHPF-OMe)	10	–
